An excerpt weighted towards active compounds, which were near 2.2% of everything screened.
Runt-SMMHC FRET = inhibitors of human RUNX1 Runt domain binding to CBFb-SMMHC; 0.74% of 220,000 active; Cerulean-Runt/Venus-CBFb-SMMHC FRET ratio 530/480, 1 h; inhibition, % at 20 µM;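 active = mean inhibition across duplicate retests at 20 µM reaching about 50%, limit read from the data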;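 note: inhibitors lower the FRET ratio by blocking Runt binding to CBFb-SMMHC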
RanGTP-Impb inh = disruptors of Ran-importin-beta complex formation – biochemical, FRET, CFP-Ran, YFP-importin-beta, homogeneous, primary screen; AID 2216; cell-free CFP-Ran/YFP-importin-beta FRET ratio; 1.1% of 300,000 active; inhibition, % (concentration not given with the values);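 active = more than half of the replicate wells show a fall in the fluorescence ratio signal beyond about 16%, limit read from the data, passing the limit was not always enough; inconclusive = exactly half of the replicate wells pass the set limit; inactive = fewer than half of replicates pass the limit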
eIF4E 4G PPI = blocks eIF4E binding to eIF4G | inhibition, % at 21.7 µM | P63073+Q04637 | 0.37% of 220,000 active | TR-FRET eIF4E-eIF4GI(517-606) binding, 2 h;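 active = inhibition above about 30%, limit read from the data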
Runt-CBFb FRET = blocks binding of human RUNX1 Runt domain to CBFb | Q01196+Q13951 | Cerulean-Runt/Venus-CBFb FRET ratio 530/480, 1 h | inhibition, % at 20 µM | 0.46% of 220,000 active | AID 1496;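 active = inhibition over about 50% at 20 µM in the single-dose screen, limit read from the data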
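Schedule: protein complex preformed 1 h, compound exposure 1 h, room temperature, dark; test system: Cerulean-labeled Runt domain protein; amount: 100 nM per protein; buffer or medium: Tris 50 mM pH 7.5, KCl, K2SO4, 0.01% BSA; read-out: loss of energy transfer signal; detection: FRET fluorescence; controls: 5 µM unlabeled CBFb as full-inhibition high control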
Hck-Nef inh = blocks Nef-activated human Hck kinase; P08631; Recombinant Hck-YEEI plus Nef, Z-Lyte FRET kinase assay; inhibition, % at 20 µM; 0.68% of 220,000 active; AID 463187;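 active = Hck-Nef kinase inhibition above about 50%, limit read from the data; inactive = inhibition below that limit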
Target sequence (P08631 whole entry, looked up): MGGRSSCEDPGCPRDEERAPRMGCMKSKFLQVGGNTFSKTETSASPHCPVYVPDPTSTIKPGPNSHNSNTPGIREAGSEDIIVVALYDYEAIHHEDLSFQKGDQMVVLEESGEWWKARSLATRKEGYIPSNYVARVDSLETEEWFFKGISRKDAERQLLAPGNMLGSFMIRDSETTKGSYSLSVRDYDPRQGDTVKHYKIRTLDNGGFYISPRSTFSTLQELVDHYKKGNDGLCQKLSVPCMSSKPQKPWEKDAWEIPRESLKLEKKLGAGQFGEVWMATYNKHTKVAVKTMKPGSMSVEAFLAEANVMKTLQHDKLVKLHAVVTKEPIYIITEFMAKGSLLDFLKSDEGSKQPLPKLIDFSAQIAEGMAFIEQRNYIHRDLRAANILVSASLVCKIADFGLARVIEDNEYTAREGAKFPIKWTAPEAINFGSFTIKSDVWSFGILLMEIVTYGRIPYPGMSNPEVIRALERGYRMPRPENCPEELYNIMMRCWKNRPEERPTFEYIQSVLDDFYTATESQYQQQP
PERK inhibitor = human PERK inhibition, primary cell-based screen | 0.17% of 220,000 active | inhibition, % at 5.6 µM | Q9NZJ5 | CHO PERK-DD fusion, SEAP luminescence translation reporter | AID 1416;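 active = inhibition above the mean inhibition of all tested compounds plus 3 SD, set separately per screening campaign, cut at about 2.9% in these data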;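 note: PERK kinase domain activated by AP20187 dimerizer at 100 nM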
A number is an active result; ! = not confirmed by another sample.

`CCN1C[C@]2(COC)CC[C@H](OC)[C@@]34C5C[C@H]6C(=O)C5[C@](O)(C[C@H]6OC)[C@@](O)(C(OC)C23)[C@@H]14` (some centres not stated) gave RanGTP-Impb inh inactive.
`Cc1nn(CC(=O)N2CCC3(CC2)OCCO3)c(=O)c2cc3ccccc3n12` gave RanGTP-Impb inh inactive.
Screening CC(C(=O)c1c[nH]c2ccccc12)N1CCN(C(=O)c2ccco2)CC1 (configuration not stated) returned Runt-SMMHC FRET inactive, RanGTP-Impb inh inactive, eIF4E 4G PPI inactive, Runt-CBFb FRET inactive, Hck-Nef inh inactive and PERK inhibitor inactive.
Screening O=C(N/N=C/c1c(O)n(-c2ccccc2)c(=O)[nH]c1=O)c1ccncc1 returned Runt-SMMHC FRET inactive, RanGTP-Impb inh inactive, eIF4E 4G PPI inactive, Runt-CBFb FRET inactive, Hck-Nef inh inactive and PERK inhibitor inactive.
`CC(C)OCCCNC(=O)c1c(N)n(Cc2cccs2)c2nc3ccccc3nc12` gave Runt-SMMHC FRET 81, RanGTP-Impb inh 80, eIF4E 4G PPI inactive, Runt-CBFb FRET inactive, Hck-Nef inh inactive and PERK inhibitor inactive.
`O=C(Nc1ccc(F)cc1)N1CC2CC(C1)c1cccc(=O)n1C2` (configuration not stated) gave Runt-SMMHC FRET inactive, RanGTP-Impb inh 21, eIF4E 4G PPI inactive, Hck-Nef inh inactive and PERK inhibitor inactive.
`Nc1c(C(=O)NCC2CCCO2)c2nc3ccccc3nc2n1Cc1ccco1` (configuration not stated) gave Runt-SMMHC FRET 81, RanGTP-Impb inh 64, eIF4E 4G PPI inactive, Runt-CBFb FRET inactive, Hck-Nef inh 60 and PERK inhibitor inactive.
Screening COc1cc2nc(N3CCN(C(=O)c4ccco4)CC3)nc(N)c2cc1OC returned Runt-SMMHC FRET inactive, RanGTP-Impb inh 25!, eIF4E 4G PPI inactive, Runt-CBFb FRET inactive, Hck-Nef inh inactive and PERK inhibitor inactive.
For CC(C)CCn1c(N)c(C(=O)NCc2cccs2)c2nc3ccccc3nc21 the results were Runt-SMMHC FRET inactive, RanGTP-Impb inh 50, eIF4E 4G PPI inactive, Runt-CBFb FRET inactive, Hck-Nef inh inactive and PERK inhibitor inactive.
Screening O=c1c2ccccc2nc(-c2ccccc2)n1-c1ccccc1 returned Runt-SMMHC FRET inactive, RanGTP-Impb inh inactive, eIF4E 4G PPI inactive, Runt-CBFb FRET inactive, Hck-Nef inh inactive and PERK inhibitor inactive.
`CC1CCN(S(=O)(=O)c2ccc(NN=C(C#N)C#N)cc2)CC1` gave Runt-SMMHC FRET inactive, eIF4E 4G PPI inactive, Runt-CBFb FRET inactive, Hck-Nef inh inactive and PERK inhibitor inactive.
CC1CN(c2ccc([N+](=O)[O-])c(N3CCCCC3)c2)CCN1 (configuration not stated) was read as Runt-SMMHC FRET inactive, RanGTP-Impb inh inactive, eIF4E 4G PPI inactive, Runt-CBFb FRET inactive, Hck-Nef inh inactive and PERK inhibitor inactive.
`O=C1NC(=O)N(Cc2ccco2)C(=O)/C1=C/C=C/c1ccco1` gave Runt-SMMHC FRET inactive, RanGTP-Impb inh inactive, eIF4E 4G PPI inactive, Runt-CBFb FRET inactive, Hck-Nef inh inactive and PERK inhibitor inactive.
For O=C1NC(=O)N(Cc2ccccc2)C(=O)/C1=C/c1cnc(-c2ccccc2)nc1 the results were Runt-SMMHC FRET inactive, RanGTP-Impb inh inactive, eIF4E 4G PPI inactive, Runt-CBFb FRET inactive, Hck-Nef inh 58 and PERK inhibitor inactive.
For O=C(Cn1cc(C=C2C(=O)NC(=O)NC2=O)c2ccccc21)NCC1CCCO1 (configuration not stated) the results were RanGTP-Impb inh inactive.
For CCOC(=O)C(=CNc1ccc(C(O)(C(=O)OCC)C(F)(F)F)cc1C)C(=O)OCC (configuration not stated) the results were Runt-SMMHC FRET inactive, RanGTP-Impb inh inactive, eIF4E 4G PPI inactive, Runt-CBFb FRET inactive, Hck-Nef inh inactive and PERK inhibitor inactive.
`CCCC/C(=N\O)c1c[nH]c2ccccc12` gave Runt-SMMHC FRET inactive, RanGTP-Impb inh inactive, eIF4E 4G PPI inactive, Runt-CBFb FRET inactive, Hck-Nef inh inactive and PERK inhibitor inactive.
Screening O=C1NC(=S)N(c2ccc(Cl)cc2)C(=O)/C1=C/N1CCN(C(=O)c2ccco2)CC1 returned Runt-SMMHC FRET inactive, RanGTP-Impb inh inactive, eIF4E 4G PPI inactive, Runt-CBFb FRET inactive, Hck-Nef inh inactive and PERK inhibitor inactive.
For CN1CCN2c3ccc(N)cc3CC3(C(=O)NC(=O)NC3=O)C2C1 (configuration not stated) the results were Runt-SMMHC FRET inactive, RanGTP-Impb inh inactive, eIF4E 4G PPI 93, Runt-CBFb FRET inactive, Hck-Nef inh inactive and PERK inhibitor inactive.
O=C(/C=C/c1c[nH]c2ccccc12)c1c(O)n(CCc2ccccc2)c(=O)[nH]c1=O was read as Runt-SMMHC FRET inactive, RanGTP-Impb inh 31, eIF4E 4G PPI inactive, Runt-CBFb FRET inactive, Hck-Nef inh inactive and PERK inhibitor inactive.
`CCCCn1c(O)c(C(C)=NCCc2c[nH]c3ccccc23)c(=O)[nH]c1=O` gave Runt-SMMHC FRET inactive, RanGTP-Impb inh inactive, eIF4E 4G PPI inactive, Runt-CBFb FRET inactive, Hck-Nef inh inactive and PERK inhibitor inactive.
`Cn1c(O)c(/C=N/NC(=O)c2ccncc2)c(=O)n(C)c1=S` gave Runt-SMMHC FRET 81, RanGTP-Impb inh inactive, eIF4E 4G PPI inactive, Runt-CBFb FRET inactive, Hck-Nef inh inactive and PERK inhibitor inactive.
`O=C1NC(=O)N(Cc2ccccc2)C(=O)/C1=C/N1CCCc2ccccc21` gave Runt-SMMHC FRET inactive, RanGTP-Impb inh 30, eIF4E 4G PPI inactive, Runt-CBFb FRET inactive, Hck-Nef inh inactive and PERK inhibitor inactive.
`Nc1c(C(=O)NC2CCCC2)c2nc3ccccc3nc2n1CC1CCCO1` (configuration not stated) gave Runt-SMMHC FRET 82, RanGTP-Impb inh 97, eIF4E 4G PPI inactive, Runt-CBFb FRET inactive, Hck-Nef inh inactive and PERK inhibitor inactive.
O=C(O)C1C2CCC(O2)C1C(=O)NC1CCCCC1 (configuration not stated) was read as Runt-SMMHC FRET inactive, RanGTP-Impb inh inactive, eIF4E 4G PPI inactive, Runt-CBFb FRET inactive, Hck-Nef inh inactive and PERK inhibitor inactive.
For Cn1c(O)c(/C=N/NC(=O)c2ccncc2)c(=O)[nH]c1=S the results were Runt-SMMHC FRET 71, RanGTP-Impb inh inactive, eIF4E 4G PPI inactive, Runt-CBFb FRET inactive, Hck-Nef inh inactive and PERK inhibitor inactive.
CCCCn1c(O)c(/C=N/NC(=O)c2ccncc2)c(=O)[nH]c1=S was read as Runt-SMMHC FRET 82, RanGTP-Impb inh inactive, eIF4E 4G PPI inactive, Runt-CBFb FRET 62, Hck-Nef inh inactive and PERK inhibitor inactive.
O=C1NC(=O)N(Cc2ccc(F)cc2)C(=O)/C1=C/c1cccs1 was read as Runt-SMMHC FRET inactive, RanGTP-Impb inh inactive, eIF4E 4G PPI inactive, Hck-Nef inh inactive and PERK inhibitor inactive.

Screening data as filed in PubChem BioAssay.
